Assay results published in ChEMBL document CHEMBL1133088 (J Med Chem, 2000).

How the values were obtained:
[1] = % lactone at different intervals of time in PBS with RBC suspension; assay type: ADME; conditions: erythrocytes
Method in brief: (§1)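 Lactone-ring hydrolysis of 1 uM drug at 37 °C and pH 7.4, incubated in PBS, in PBS containing physiologically relevant HSA or albumin-free red blood cells, or in whole human blood. Isocratic acetonitrile/2% triethylamine acetate (pH 5.5) at 1 mL/min; lactone eluted near 7.0 min, carboxylate near 2.0 min.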

[2] = Half life of compound in PBS with HSA suspension; assay type: ADME; conditions: human, HSA (human serum albumin) in PBS; method in brief: as §1
[3] = Half life in human blood.; assay type: ADME, organism-based; conditions: whole blood; method in brief: as §1
[4] = Equilibrium association constant interacting with unilamellar vesicles of negatively charged DMPG in PBS buffer at pH of 7.4 and 37 degrees celsius.; assay type: ADME; conditions: pH 7.4
Method in brief: (§2)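 Fluorescence anisotropy titration of 1 uM total drug with small unilamellar vesicles (DMPC or DMPG) in PBS, pH 7.4, 37 °C. SUVs were sonicated from 10 mg/mL lipid stocks and annealed 30 min at 37 °C; DMPG pH was readjusted to 7.4. Readings were taken about 0.5–1 min after mixing. K came from least-squares slopes of double-reciprocal plots (1/bound fraction vs 1/[lipid]).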

[5] = % lactone at different intervals of time in PBS with HSA suspension; assay type: ADME; conditions: human, buffer; method in brief: as §1
[6] = % lactone at different intervals of time in PBS suspension; assay type: ADME; conditions: buffer; method in brief: as §1
Homo sapiens = species on record: Homo sapiens; test: % lactone at different intervals of time in human blood.; assay type: ADME, organism-based; method in brief: as §1
[7] = Half life of compound in PBS suspension; assay type: ADME; method in brief: as §1
[8] = Equilibrium association constant interacting with unilamellar vesicles of electroneutral in PBS buffer at pH 7.4; assay type: ADME; method in brief: as §2
[9] = Half life for of compound in PBS with RBC suspension; assay type: ADME; conditions: RBC (red blood cell) suspension in PBS; method in brief: as §1
U-87 MG [10] = test: Inhibition of tumor growth at day 28 postimplantation after administration of 10 mg/kg/day in nude mouse U87 glioma subcutaneous model system; assay type: functional, U-87MG ATCC; conditions: sc, 672 h
[11] = Inhibition against MDA-MB-435 S human breast cancer cells in the absence of albumin; assay type: functional, cell-based
Method in brief: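 Read-out was sulforhodamine B, which stains protein in cells and cell fragments still attached to the dish bottom, including dying or dead attached cells. IC50 was derived from the cell survival profiles.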

Tumor Cell line = test: Mean GI50 against variety of human tumor cell lines; assay type: functional
Method in brief: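 NCI tumour cell panel: 5000–40 000 cells/well preincubated 24 h at 37 °C, then exposed 48 h (5% CO2) to five 10-fold dilutions from DMSO stocks. Highest well concentration in routine testing was 10^-4 M. Growth was read by sulforhodamine B protein staining.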

U-87 MG [12] = test: Inhibition of tumor growth at day 28 postimplantation after administration of 3 mg/kg/day in nude mouse U87 glioma subcutaneous model system; assay type: functional, U-87MG ATCC; conditions: sc, 672 h
MDA-MB-435 [13] = test: Inhibition against MDA-MB-435 human breast cancer cells in the absence of HSA; assay type: functional, cell-based
Method in brief: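 MDA-MB-435 S human breast cancer cells exposed to drug with or without added HSA. Viability was read after a 3-day growth assay by sulforhodamine B staining of protein remaining attached to the dish.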

MDA-MB-435 [14] = test: Inhibition against MDA-MB-435 human breast cancer cells in the presence of 1 mg/mL HSA

SMILES	Lactone [1]	half-life [2]	half-life [3]	KDMPG [4]	Lactone [5]	Lactone [6]	Lactone (Homo sapiens)	half-life [7]	KDMPC [8]	half-life [9]	inhibition in vivo at 10 mg/kg/day (U-87 MG [10])	IC50 [11]	GI50 (Tumor Cell line)	inhibition in vivo at 3 mg/kg/day (U-87 MG [12])	half-life ([9]; human)	IC50 (MDA-MB-435 [13])	IC50 (MDA-MB-435 [14])
CC[C@@]1(O)C(=O)OCc2c1cc1n(c2=O)Cc2c-1nc1ccccc1c2[Si](C)(C)CCCCl	43.4%	16 min	85.6 min	2500 M⁻¹	2.7%	12%	2.2%	23.3 min	2800 M⁻¹	59.7 min							
CC[C@@]1(O)C(=O)OCc2c1cc1n(c2=O)Cc2c-1nc1ccc(O)cc1c2[Si](C)(C)CCCCl	50.2%	48 min	65.3 min	1200 M⁻¹	17.2%	11.3%	17.8%	29.5 min	2200 M⁻¹	67.7 min							
CC[C@@]1(O)C(=O)OCc2c1cc1n(c2=O)Cc2c-1nc1ccccc1c2[Si](C)(C)C(C)(C)C	59.4%	46.3 min	71 min	16000 M⁻¹	0.1%	12.2%	1%	27.9 min	15500 M⁻¹	79.4 min							
CCc1c2c(nc3ccc(O)cc13)-c1cc3c(c(=O)n1C2)COC(=O)[C@]3(O)CC [7-ETHYL-10-HYDROXYCAMPTOTHECIN]	37.5%	36.1 min	32 min	160 M⁻¹		15.3%	19.5%	20.9 min	260 M⁻¹	24.4 min							
CC[C@@]1(O)C(=O)OCc2c1cc1n(c2=O)Cc2c-1nc1ccc(O)cc1c2[Si](C)(C)C(C)(C)C [AR-67]	41.4%	119 min		2800 M⁻¹	10.5%	10.2%	30.5%	31.8 min	2500 M⁻¹		73%	14 nM	21 nM	61%	51.4 min		
CC[C@@]1(O)C(=O)OCc2c1cc1n(c2=O)Cc2cc3ccccc3nc2-1 [CAMPTOTHECIN]	34.6%	11.9 min		100 M⁻¹	< 0.5%	17%	5.3%		100 M⁻¹	30.8 min			44 nM			15 nM	375 nM
CC[C@@]1(O)C(=O)OCc2c1cc1n(c2=O)Cc2cc3cc(O)ccc3nc2-1 [HYDROXYCAMPTOTHECIN]													36 nM				
CC[C@@]1(O)C(=O)OCc2c1cc1n(c2=O)Cc2cc3c(CN(C)C)c(O)ccc3nc2-1 [TOPOTECAN]				50 M⁻¹					10 M⁻¹								
